Screening results: PubChem BioAssay, several laboratories
The list is not random: actives were taken first. Their share in the collection is about 3.6%.
NS3 helicase inh: blocks Hepatitis C virus NS3 helicase unwinding. NS3 helicase DNA unwinding, Cy5 molecular beacon fluorescence. 0.56% of 290,000 active. inhibition, % at 10.9 µM;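 active means inhibition above the mean of all tested compounds plus 3 SD, set per campaign, cut at about 35% in these data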;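 further: 0% = DMSO wells and 100% = thioflavine S control wells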
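Assay system: hepatitis C virus NS3 helicase domain fragment enzyme. Also added: annealed dual-labelled DNA beacon duplex, ATP-started. Timing: 1 h reaction at 25 °C, ATP-initiated. Technique: Cy5 fluorescence at 0 and 60 min, beacon hairpin quenching. Evaluation: % inhibition of unwinding. Replication: one well per compound.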
GRIN3A LBD mod: modulates the human NR3A ligand-binding domain; NR3A LBD differential scanning fluorimetry, Tm shift; 0% = protein alone, 100% = glycine-bound protein; Tm shift relative to glycine control, % at 25 µM; 2.5% of 340,000 active; AID 1259313;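 active means melting temperature shift of at least 10% of the positive control shift, at one fixed dose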
FGF22 binding: shifts melting point of recombinant human FGF22; activity (Tm shift, normalised), % at 9.99 µM; 1.5% of 340,000 active; recombinant FGF22 thermal shift, SYPRO orange fluorescence; percent of sucrose octasulfate shift, DMSO zero;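 active means mean Tm shift, scaled 0 neutral to 100 positive control, at about 1.3% or above, every replicate too, limit read from the data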
Target sequence (Q9HCT0 whole entry, looked up): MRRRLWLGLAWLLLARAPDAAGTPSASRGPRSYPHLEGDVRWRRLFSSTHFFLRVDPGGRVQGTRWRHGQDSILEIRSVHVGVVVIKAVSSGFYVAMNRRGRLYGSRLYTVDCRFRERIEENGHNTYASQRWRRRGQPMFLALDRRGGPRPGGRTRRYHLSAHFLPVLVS
FID counter: counter-screen for HCV NS3 helicase inhibitors: DNA intercalator displacement; DNA fluorescent intercalator displacement, fluorescence; inhibition, % at 7.9 µM; 0.17% of 290,000 active; in the data active means inhibition above about 37%;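 further: 0% = vehicle and 100% = reference compound; higher means more ethidium bromide displaced from hairpin DNA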
ZTA counter: blocks Epstein-Barr virus ZTA, an EBNA-1 counter-screen. P03206. ZTA-DNA binding, fluorescence polarization. inhibition, % at 11 µM. 0.15% of 320,000 active. AID 2234; in the data active means inhibition above about 33%
Target sequence (P03206 whole entry, looked up): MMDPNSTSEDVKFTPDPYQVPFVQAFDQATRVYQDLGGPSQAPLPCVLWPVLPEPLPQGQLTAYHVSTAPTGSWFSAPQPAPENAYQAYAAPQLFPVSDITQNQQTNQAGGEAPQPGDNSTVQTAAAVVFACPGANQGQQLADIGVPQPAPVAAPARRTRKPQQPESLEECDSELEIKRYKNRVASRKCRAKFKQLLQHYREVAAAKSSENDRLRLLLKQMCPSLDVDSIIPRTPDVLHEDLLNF
EBNA-1 inhibitor: blocks EBNA-1 binding to DNA | EBNA-1 DNA binding, fluorescence polarization | inhibition, % at 14.8 µM | 0.34% of 300,000 active; in the data active means inhibition above about 28%
* = called active by the depositor.

CCOc1cc(/C=N/Nc2nc(N3CCCCC3)nc(N3CCCCC3)n2)ccc1OC(=O)c1ccco1 was read as NS3 helicase inh -4, GRIN3A LBD mod 1, FGF22 binding 43*, FID counter -2, ZTA counter -13 and EBNA-1 inhibitor 10.
Screening Cc1ccc(/C=N/NC(=O)c2nnn(-c3nonc3N)c2CNc2ccccc2)cc1 returned NS3 helicase inh 4, GRIN3A LBD mod 35*, FGF22 binding 0, FID counter -17, ZTA counter -1 and EBNA-1 inhibitor -6.
For Cc1cc(NCCN2CCOCC2)c2ccc3ccccc3c2n1 the results were NS3 helicase inh 9, GRIN3A LBD mod 0, FGF22 binding 43*, FID counter 47*, ZTA counter 1 and EBNA-1 inhibitor 8.
Cc1ccc(C(=O)OCC(=O)NCCc2ccc(S(N)(=O)=O)cc2)o1 was read as GRIN3A LBD mod 2 and FGF22 binding 43*.
`COCC(=O)Nc1ccc2c(c1)C(=O)N(C)C[C@H](OC)[C@H](C)CN(C(C)=O)[C@H](C)CO2` gave FGF22 binding 0.
Cc1cc(=O)n(C)c(=O)n1CCCCOc1cccc([N+](=O)[O-])c1 was read as NS3 helicase inh 0, GRIN3A LBD mod 0, FGF22 binding 44*, FID counter -1, ZTA counter 18 and EBNA-1 inhibitor -5.
Screening CCC(=O)N1CC(=O)N2[C@@H](CO)[C@H](c3ccc(C#CC4CCCCC4)cc3)[C@@H]2C1 returned FGF22 binding -1.
Screening COc1ccc(NC(=O)c2cc(-c3cc(C)c(C)cc3O)n[nH]2)c(OC)c1 returned NS3 helicase inh 10, GRIN3A LBD mod 42*, FGF22 binding 0, FID counter -17, ZTA counter 6 and EBNA-1 inhibitor 8.
Screening Cc1oc(-c2cc(F)ccc2F)nc1CN1CCN(C)C(=O)[C@@H]1C returned NS3 helicase inh -5, GRIN3A LBD mod -1, FGF22 binding 43*, FID counter 0, ZTA counter 7 and EBNA-1 inhibitor 2.
For COc1cc(NC(=O)c2cc(C)on2)cc(C(=O)Nc2cccc(C(F)(F)F)c2)c1 the results were GRIN3A LBD mod 2, FGF22 binding 1, ZTA counter -11 and EBNA-1 inhibitor 1.
`Cc1ccc(NC(=S)NC(=O)c2ccc(F)cc2)cc1S(=O)(=O)Nc1cccc(Cl)c1` gave NS3 helicase inh 6, GRIN3A LBD mod 13*, FGF22 binding 0, FID counter 0, ZTA counter 11 and EBNA-1 inhibitor -4.
Screening CCOC(=O)C1(Cc2cccc(Cl)c2)CCCN(C(=O)C2CC2)C1 (stereo unspecified) returned NS3 helicase inh 1, GRIN3A LBD mod -2, FGF22 binding 43*, FID counter -22, ZTA counter -11 and EBNA-1 inhibitor 1.
Screening CC(C)N(Cc1nc(-c2ccccc2)no1)C(=O)C(Cl)(Cl)Cl returned NS3 helicase inh 9, GRIN3A LBD mod 1, FGF22 binding 43*, FID counter -9, ZTA counter -2 and EBNA-1 inhibitor -6.
Screening COCC(=O)Nc1ccc2c(c1)C(=O)N(C)[C@@H]1CC[C@H](CC(=O)NCc3ccccc3)O[C@@H]1CO2 returned FGF22 binding 0.
CC(C)(C)C(=O)N1CCN(CCN2C(=O)c3cccc4cccc(c34)C2=O)CC1 was read as NS3 helicase inh -3, GRIN3A LBD mod -1, FGF22 binding 0, FID counter -11, ZTA counter -1 and EBNA-1 inhibitor 0.
For CC(=O)N1CCN(c2ccc(NC(=S)NC(=O)c3ccc(C)c([N+](=O)[O-])c3)cc2)CC1 the results were NS3 helicase inh -7, GRIN3A LBD mod -1, FGF22 binding 0, FID counter -22, ZTA counter -6 and EBNA-1 inhibitor -15.
COc1ccccc1-n1nc(C(=O)Nc2ccc3c(c2)OCO3)c2ccccc2c1=O was read as NS3 helicase inh 1, GRIN3A LBD mod -1, FID counter -8, ZTA counter -2 and EBNA-1 inhibitor 7.
Screening O=S(=O)(NCCc1csc(-c2cccnc2)n1)c1cccs1 returned NS3 helicase inh 7, GRIN3A LBD mod 13*, FGF22 binding 0, FID counter -9, ZTA counter -4 and EBNA-1 inhibitor -3.
Screening O=C(Cn1c(O)c(/C=C2\C=Nc3ccccc32)sc1=O)N1CCOCC1 returned NS3 helicase inh 8, GRIN3A LBD mod -2, FGF22 binding 0, FID counter -1, ZTA counter 4 and EBNA-1 inhibitor 0.
`C[C@@H]1CN([C@H](C)CO)C(=O)c2cc(NS(=O)(=O)c3cn(C)cn3)ccc2O[C@@H]1CN(C)Cc1ccccc1` gave FGF22 binding 0.
